Results taken from ChEMBL document CHEMBL3351236, “Prodrug oncrasin-266 improves the stability, pharmacokinetics, and safety of NSC-743380” (Bioorg Med Chem, 2014).
Activity calls are given as the source filed them. No cut-off for these calls is given here.

What was measured:
Kidney [1] = experiment: Drug level in kidney of Balb/c mouse xenografted with human Calu3 cells assessed as oncrasin-72 level at 60 mg/kg, iv using compound formulated in Solutol HS15 and ethyl alcohol measured after 24 hrs by HPLC/MS method; format: ADME, organism-based, Calu-3; parameters: dose 60 mg/kg, route intravenous; details: in vivo
Outline: (§1)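 Nude mice bearing subcutaneous Calu3 xenografts, 1 mouse per treatment group. Organs and tumor were taken 24 h later and kept at −80°C, then homogenized in methanol (50 mg/ml) on ice. Homogenate was extracted with acetonitrile containing 0.2% formic acid plus an internal standard, centrifuged, and the supernatant analyzed by HPLC/MS.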

Mus musculus [2] = experiment: Toxicity in Balb/c mouse assessed as mortality at 150 mg/kg, ip dosed daily for 3 days using compound formulated in Solutol HS15 and ethyl alcohol measured on day 5; format: organism-based; parameters: dose 150 mg/kg, route intraperitoneal; details: in vivo, 72 h
NCI-H460 = experiment: Anticancer activity against human H460 cells at 0.03 to 30 uM by sulforhodamine B assay; format: functional, cell-based
Outline: (§2)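 Sulforhodamine B viability assay on lung cancer cells exposed to a range of compound concentrations for 3 days. Untreated reference: DMSO-treated cells set as 100. Values are mean ± SD of quadruplicate wells.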

Mus musculus [3] = experiment: Toxicity in Balb/c mouse assessed as changes in blood cell parameters at 150 mg/kg, ip dosed daily for 3 days using compound formulated in Solutol HS15 and ethyl alcohol measured after 48 hrs; format: organism-based; parameters: dose 150 mg/kg, route intraperitoneal; details: in vivo
Spleen = experiment: Drug level in spleen of Balb/c mouse xenografted with human Calu3 cells assessed as aldehyde metabolite level at 60 mg/kg, iv using compound formulated in Solutol HS15 and ethyl alcohol measured after 24 hrs by HPLC/MS method; format: ADME, organism-based, Calu-3; parameters: dose 60 mg/kg, route intravenous; details: in vivo; outline: as §1
[4] = Stability in powder form in non-evacuated chambers at room temperature by HPLC method; format: physicochemical
Outline: (§3)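 Powders were kept at 4°C, room temperature (21°C) or 37°C and sampled for up to 90 days. Each aliquot was dissolved in DMSO, diluted with 9 volumes acetonitrile, and analyzed by HPLC for purity.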

NCI-H1299 = experiment: Anticancer activity against human H1299 cells at 0.03 to 30 uM by sulforhodamine B assay; format: functional, cell-based; outline: as §2
Mus musculus [5] = experiment: Toxicity in Balb/c mouse assessed as serum ALP level at 150 mg/kg, ip dosed daily for 3 days using compound formulated in Solutol HS15 and ethyl alcohol measured on day 6; format: organism-based; parameters: dose 150 mg/kg, route intraperitoneal; details: in vivo, 72 h
[6] = Stability in powder form in non-evacuated chambers at 37 degC after 1 to 14 days by HPLC method; format: physicochemical; outline: as §3
Mus musculus [7] = experiment: Toxicity in Balb/c mouse assessed as histopathological changes in liver at 150 mg/kg, ip dosed once using compound formulated in Solutol HS15 and ethyl alcohol measured after 48 hrs; details: in vivo
Mus musculus [8] = experiment: Toxicity in Balb/c mouse assessed as serum ALT level at 150 mg/kg, ip dosed daily for 3 days using compound formulated in Solutol HS15 and ethyl alcohol measured on day 6; format: organism-based; parameters: dose 150 mg/kg, route intraperitoneal; details: in vivo, 72 h
Mus musculus [9] = experiment: Toxicity in Balb/c mouse assessed as serum ALP level at 25 mg/kg, ip dosed daily for 8 days using compound formulated in Solutol HS15 and ethyl alcohol measured on day 6; format: organism-based; parameters: dose 25 mg/kg, route intraperitoneal; details: in vivo, 192 h
[10] = Stability in stock solution with Solutol HS15 and ethyl alcohol solvent at 4 degC by HPLC method; format: physicochemical
Outline: (§4)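 Stock solutions were made by dissolving compound in 75% (w/v) Solutol HS15 in ethanol (about 20% v/v ethanol). Final concentrations were 8 mg/ml for prodrug and 5 mg/ml for parent. Stocks were stored at 4°C or room temperature; aliquots were frozen at −20°C before HPLC.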

Plasma = experiment: Pro-drug conversion in human plasma assessed as oncrasin-72 release by HPLC method; format: ADME, cell-free
[11] = Stability in powder form in non-evacuated chambers at 4 degC by HPLC method; format: physicochemical; outline: as §3
Calu-3 = experiment: Anticancer activity against human Calu3 cells at 0.03 to 30 uM by sulforhodamine B assay; format: functional, cell-based; outline: as §2
[12] = Stability in powder form in non-evacuated chambers at 37 degC after 90 days by HPLC method; format: physicochemical; details: read-out: Stability; outline: as §3
Kidney [13] = experiment: Drug level in kidney of Balb/c mouse xenografted with human Calu3 cells assessed as aldehyde metabolite level at 60 mg/kg, iv using compound formulated in Solutol HS15 and ethyl alcohol measured after 24 hrs by HPLC/MS method; format: ADME, organism-based, Calu-3; parameters: dose 60 mg/kg, route intravenous; details: in vivo; outline: as §1
[14] = Half life in Balb/c mouse at 25 mg/kg, iv using compound formulated in Solutol HS15 and ethyl alcohol by HPLC/MS method; format: ADME, organism-based; parameters: dose 25 mg/kg, route intravenous; details: in vivo
Outline: (§5)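 Balb/c mice received 25 mg/kg by tail vein in Solutol HS15/ethanol vehicle. Blood was drawn from the tail vein at 0, 1, 2, 3.5, 7 and 24 h, 3 mice per time point, into lithium-heparin tubes. Plasma (50 µl) was precipitated with 150 µl acetonitrile containing 0.2% formic acid and internal standard, iced 15 min, centrifuged, and the supernatant analyzed by HPLC/MS for parent and released drug.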

Intestine = experiment: Drug level in intestine of Balb/c mouse xenografted with human Calu3 cells assessed as aldehyde metabolite level at 60 mg/kg, iv using compound formulated in Solutol HS15 and ethyl alcohol measured after 24 hrs by HPLC/MS method; format: ADME, organism-based, Calu-3; parameters: dose 60 mg/kg, route intravenous; details: in vivo; outline: as §1
[15] = Stability in stock solution with Solutol HS15 and ethyl alcohol solvent at room temperature by HPLC method; format: physicochemical; outline: as §4
Tumour [16] = experiment: Drug level in tumor of Balb/c mouse xenografted with human Calu3 cells assessed as oncrasin-72 level at 60 mg/kg, iv using compound formulated in Solutol HS15 and ethyl alcohol measured after 24 hrs by HPLC/MS method; format: ADME, organism-based, Neoplasm, Calu-3; parameters: dose 60 mg/kg, route intravenous; details: in vivo; outline: as §1
Mus musculus [17] = experiment: Toxicity in Balb/c mouse assessed as serum AST level at 150 mg/kg, ip dosed daily for 3 days using compound formulated in Solutol HS15 and ethyl alcohol measured on day 6; format: organism-based; parameters: dose 150 mg/kg, route intraperitoneal; details: in vivo, 72 h
Mus musculus [18] = experiment: Half life in Balb/c mouse assessed as oncrasin-72 release at 25 mg/kg, iv using compound formulated in Solutol HS15 and ethyl alcohol by HPLC/MS method; format: ADME, organism-based; parameters: dose 25 mg/kg, route intravenous; details: in vivo; outline: as §5
Lung [19] = experiment: Drug level in lung of Balb/c mouse xenografted with human Calu3 cells assessed as aldehyde metabolite level at 60 mg/kg, iv using compound formulated in Solutol HS15 and ethyl alcohol measured after 24 hrs by HPLC/MS method; format: ADME, organism-based, Calu-3; parameters: dose 60 mg/kg, route intravenous; details: in vivo; outline: as §1
Mus musculus [20] = experiment: Toxicity in Balb/c mouse assessed as mortality level at 300 mg/kg, ip using compound formulated in Solutol HS15 and ethyl alcohol measured after 1 day; format: organism-based; parameters: dose 300 mg/kg, route intraperitoneal; details: in vivo, 24 h
Outline: (§6)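 Acute toxicity: 3 Balb/c mice (7–8 weeks) per group, given i.p. 300 mg/kg on day 1 and again on day 2. Deaths were recorded by day; survivors were followed for 2 weeks.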

[21] = Drug level in liver of Balb/c mouse xenografted with human Calu3 cells at 60 mg/kg, iv using compound formulated in Solutol HS15 and ethyl alcohol measured after 24 hrs by HPLC/MS method; format: ADME, organism-based, Calu-3; parameters: dose 60 mg/kg, route intravenous; details: read-out: Drug uptake; outline: as §1
Liver [22] = experiment: Drug level in liver of Balb/c mouse xenografted with human Calu3 cells assessed as oncrasin-72 level at 60 mg/kg, iv using compound formulated in Solutol HS15 and ethyl alcohol measured after 24 hrs by HPLC/MS method; format: ADME, organism-based, Calu-3; parameters: dose 60 mg/kg, route intravenous; details: in vivo; outline: as §1
Mus musculus [23] = experiment: Toxicity in Balb/c mouse assessed as serum AST level at 25 mg/kg, ip dosed daily for 8 days using compound formulated in Solutol HS15 and ethyl alcohol; details: in vivo, 192 h
Liver [24] = experiment: Drug level in liver of Balb/c mouse xenografted with human Calu3 cells assessed as aldehyde metabolite level at 60 mg/kg, iv using compound formulated in Solutol HS15 and ethyl alcohol measured after 24 hrs by HPLC/MS method; format: ADME, organism-based, Calu-3; parameters: dose 60 mg/kg, route intravenous; details: in vivo; outline: as §1
[25] = Pro-drug conversion in pH 7.4 PBS solution assessed as oncrasin-72 release at 0.5 mg/ml by HPLC method; format: ADME; details: buffer, TDE = time-dependent effect
Outline: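 Stock in DMSO/acetonitrile was diluted in PBS pH 7.4 to 0.5 mg/ml, with final 12% DMSO and 18% acetonitrile. Incubated at 37°C for up to 24 h. Aliquots taken at 0.5, 1, 3, 6 and 24 h were held at −20°C, then diluted 50-fold in acetonitrile for HPLC. One of two experiments shown.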

Mus musculus [26] = experiment: Toxicity in Balb/c mouse assessed as serum ALT level at 25 mg/kg, ip dosed daily for 8 days using compound formulated in Solutol HS15 and ethyl alcohol measured on day 6; format: organism-based; parameters: dose 25 mg/kg, route intraperitoneal; details: in vivo, 192 h
Mus musculus [27] = experiment: Toxicity in Balb/c mouse assessed as survival at 300 mg/kg, ip using compound formulated in Solutol HS15 and ethyl alcohol; format: organism-based; parameters: dose 300 mg/kg, route intraperitoneal; details: in vivo; outline: as §6
NCI-H157 = experiment: Anticancer activity against human NCI-H157 cells at 0.03 to 30 uM by sulforhodamine B assay; format: functional, cell-based; outline: as §2
Tumour [28] = experiment: Drug level in tumor of Balb/c mouse xenografted with human Calu3 cells assessed as aldehyde metabolite level at 60 mg/kg, iv using compound formulated in Solutol HS15 and ethyl alcohol measured after 24 hrs by HPLC/MS method; format: ADME, organism-based, Neoplasm, Calu-3; parameters: dose 60 mg/kg, route intravenous; details: in vivo; outline: as §1
[29] = Stability in injectable solution with Solutol HS15 and ethyl alcohol and 0.9% NaCl assessed as drug hydrolysis within 7 hrs at 37 degC by HPLC method; format: physicochemical; details: read-out: Drug degradation
Lung [30] = experiment: Drug level in lung of Balb/c mouse xenografted with human Calu3 cells assessed as oncrasin-72 level at 60 mg/kg, iv using compound formulated in Solutol HS15 and ethyl alcohol measured after 24 hrs by HPLC/MS method; format: ADME, organism-based, Calu-3; parameters: dose 60 mg/kg, route intravenous; details: in vivo; outline: as §1
[31] = Stability in injectable solution with Solutol HS15 and ethyl alcohol and 0.9% NaCl assessed as drug hydrolysis within 7 hrs at room temperature by HPLC method; format: physicochemical; details: injectable solution; read-out: Drug degradation

O=C(CC1CCCCC1)OCc1cn(Cc2cccc(Cl)c2)c2ccccc12
Drug uptake (Kidney [1]): 7.3 µg/g
Activity (Mus musculus [2]): Non-toxic
Activity (NCI-H460): Active
Activity (Mus musculus [3]): Non-toxic
Drug uptake (Spleen): 34 µg/g
Stability [4]: 90 days
Activity (NCI-H1299): inactive
Activity (Mus musculus [5]): 50 U/L
Stability [6]: Stable
Activity (Mus musculus [7]): Non-toxic
Activity (Mus musculus [8]): 115.5 U/L
Activity (Mus musculus [9]): 76 U/L
Stability [10]: 4 weeks
Drug metabolism (Plasma): metabolite_detected
Stability [11]: 90 days
Activity (Calu-3): Active
remaining at 2160 h [12]: < 5%
Drug uptake (Kidney [13]): 26.5 µg/g
half-life [14]: 1 h
Drug uptake (Intestine): 5.9 µg/g
Stability [15]: 2 weeks
Drug uptake (Tumour [16]): 4.7 µg/g
Activity (Mus musculus [17]): 325.5 U/L
t1/2 (Mus musculus [18]): 1.25 h
Drug uptake (Lung [19]): 68.4 µg/g
Activity (Mus musculus [20]): Toxic
concentration at 24 h [21]: 157000 ng/g
Drug uptake (Liver [22]): 12.6 µg/g
Activity (Mus musculus [23]): 94 U/L
Drug uptake (Liver [24]): 14.9 µg/g
Drug metabolism [25]: tde
Activity (Mus musculus [26]): 36.3 U/L
Survival (Mus musculus [27]): 2 weeks
Activity (NCI-H157): Active
Drug uptake (Tumour [28]): 4.4 µg/g
degraded at 7 h [29]: > 10%
Drug uptake (Lung [30]): 7.7 µg/g
degraded at 7 h [31]: 10%
